Most compounds without a hit are left out; they make up all but 0.68% or so of the library.
mHtt clearance: compounds clearing mutant huntingtin protein | AID 853 | HeLa Exon1htt(103Q)mCFP, aggregate imaging; zero = plate's median compound well | inhibition, % at 1.5 µM | 47,000 tested, 0.42% active;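 active = inhibition of aggregate fluorescence above about 70%, also judged a hit by eye on the cell image, limit read from the data, passing the limit was not always enough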;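 also: cells exposed to compound for three days before fixation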
AP complement: orthogonal test for alternative complement pathway inhibitors; Human serum alternative complement pathway, LPS-coated ELISA, C3 deposition; tested in compound mixtures; inhibition, % at 5 µM; 62,000 tested, 0.08% active;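 active = inhibition above 30% in each of the two pooled mixtures holding the compound, so the lower value exceeds 30%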
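Test system: human serum alternative complement pathway, C3 deposition on LPS-coated wells; also added: Plate-bound LPS; doses: 5 µM per compound in ten-compound mixtures; schedule: 1 h at 37 °C; detection: Anti-C3 ELISA, OD 450 nm; evaluation: percent inhibition of C3 deposition onto LPS; repeats: two pool placements per compound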
JNK3 inh: JNK3 (human) kinase inhibition | purified JNK3 kinase activity, HTS | P53779 | inhibition, % at 8 µM | 60,000 tested, 0.61% active; in the data active = inhibition above about 17%
Target sequence (P53779 whole entry, looked up): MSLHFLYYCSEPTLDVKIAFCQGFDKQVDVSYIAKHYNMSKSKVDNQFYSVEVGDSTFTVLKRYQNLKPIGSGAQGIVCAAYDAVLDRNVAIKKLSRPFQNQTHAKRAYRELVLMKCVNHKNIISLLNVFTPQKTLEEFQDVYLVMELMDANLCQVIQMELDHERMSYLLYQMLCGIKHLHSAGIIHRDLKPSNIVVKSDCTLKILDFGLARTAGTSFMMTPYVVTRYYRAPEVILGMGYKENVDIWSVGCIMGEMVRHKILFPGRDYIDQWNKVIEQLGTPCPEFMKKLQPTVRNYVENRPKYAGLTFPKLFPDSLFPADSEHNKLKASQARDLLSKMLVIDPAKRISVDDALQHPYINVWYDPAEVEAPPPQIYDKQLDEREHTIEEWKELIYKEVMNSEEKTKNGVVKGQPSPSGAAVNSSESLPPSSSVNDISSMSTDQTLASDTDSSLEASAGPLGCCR
MMP-13 inhibitor: inhibitors of human MMP13 | 65,000 tested, 0.07% active | P45452 | MMP-13 fTHP FRET cleavage, Mca fluorescence | inhibition, % at 4 µM | AID 570;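 active = inhibition above the mean of compound-free control plate wells plus 3 SD, cut at about 14% in these data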
Numbers stand for hits; - = inactive; . = no result given.

SMILES	mHtt clearance	AP complement	JNK3 inh	MMP-13 inhibitor
O=C(Nc1ccc(-c2nc3cccnc3s2)cc1)c1ccco1	.	-	23	-
Cc1cc(NC(=O)c2ccoc2C)no1	-	.	.	.
Nn1c(=O)c2ccccc2n2c(SCc3ccccc3)nnc12	80.4	-	-	-
Cc1cc(Cl)c(S(=O)(=O)N2CCCCCC2)cc1OCC(N)=O	-	-	-	-
CCOC(=O)c1c(C)[nH]sc1=S	-	.	19	-
O=C(Cn1nnc(-c2ccncc2)n1)Nc1ccc2c(c1)CCC2	-	-	-	15
CC(=O)Nc1ccc(S(=O)(=O)N2CCC(n3cnc4cc(F)ccc43)CC2)cc1	-	-	23	-
CC1=C(C(=O)OC2CCCCCCC2)C(c2ccc(O)cc2)NC(=O)N1 (centres undefined)	.	-	21.6	-
CN(C)CCCOC(=O)Cc1ccc(Cl)cc1	-	-	-	-
OCCN1CCN(c2nc(N3CCCCC3)nc(N3CCCCC3)n2)CC1	.	-	.	.
Cc1nc2ccccc2nc1OCC(=O)Nc1cc(C(F)(F)F)ccc1N1CCOCC1	.	-	-	-
CCCn1c(-c2cccs2)nc2ccccc21	.	-	-	-
O=S1(=O)NC2CCCCCN2c2ccc(F)cc21 (centres undefined)	.	-	-	-
Cc1onc(-c2ccccc2)c1C(=O)N1CCCc2ccccc21	.	31.9	-	-
COc1ccc(C(c2sc3ncnn3c2O)N2CC(C)OC(C)C2)cc1OC (centres undefined)	-	-	-	-
CCOC(=O)C1CCCN(S(=O)(=O)c2cc(OCC(N)=O)c(C)cc2Cl)C1 (centres undefined)	71.4	-	-	-
CCOC(=O)c1sc2nccc(N(C)C)c2c1N=CNOCc1ccccc1	-	.	.	.
COc1cc(CC(=O)Nc2ncc(C)s2)cc(OC)c1OC	-	-	42	-
O=C(c1cccc(F)c1)N1CCCC(C(=O)N2CCCC2)C1 (centres undefined)	-	-	35.0	-
O=C1c2ccccc2C(=O)C1c1ccncc1	-	-	51	-
Cc1ccc2c(c1)CC1(CN2C)C(=O)OC2(CCCCC2)OC1=O	-	-	31	-
COc1ccc(CC(=O)Nc2nc(C)cs2)cc1OC	.	-	32	-
O=C(CSc1n[nH]c(=O)n1C1CC1)Nc1cc(Cl)ccc1Oc1ccccc1	84.2	-	-	-
O=C1CC(N2CCN(c3ccccn3)CC2)C(=O)N1CC(c1ccccc1)c1ccccc1 (centres undefined)	-	.	.	.
CCOC(=O)c1n[nH]c2ccccc12	.	.	38	-
SMILES	mHtt clearance	AP complement	JNK3 inh	MMP-13 inhibitor
CCOC(=O)CN1C(=O)C(O)=C(C(C)=O)C1c1ccccc1 (centres undefined)	-	-	-	-
CCOC(=O)COc1ccc(S(=O)(=O)N2CCN(c3ccccc3F)CC2)cc1	82.0	-	-	-
COc1ccc(C2C(C#N)=C(N)OC(C(C)(C)C)=C2C#N)cc1OC (centres undefined)	.	-	-	-
COCc1cc(C)nc(SCC(=O)Nc2cc3c(cc2C#N)OCO3)c1C#N	-	-	22	-
COc1cccc(NC(=O)CCCn2c(=O)[nH]c3ccccc3c2=O)c1	-	-	19.0	-
COc1ccc(C(=O)NCc2cn3c(C)csc3n2)cc1OC	.	.	17.1	-
CCCC1C(C(=O)OCC)=C(C)NC(C)=C1C(=O)OCC	-	-	-	-
O=C1Nc2ccccc2C(O)(C(=O)NCc2ccco2)N1c1ccccc1 (centres undefined)	.	-	.	-
O=C(Cn1nc(C(F)(F)F)c2c1CCCC2)NCc1ccco1	.	-	-	-
Cc1nc(SCC(=O)Nc2ccc3c(c2)OCCO3)c2oc3ccccc3c2n1	-	-	.	-
COc1ccccc1N1CCN(c2ncnc3c2oc2ccccc23)CC1	-	33	-	-
CCN(CC)S(=O)(=O)C1CCS(=O)(=O)C1 (centres undefined)	.	-	-	-
COCCNC(=O)CSc1nc(-c2ccc(OC)c(OC)c2)cc(C(F)(F)F)n1	-	-	-	-
COc1ccc(CCN2C(=O)CC(N3CCN(c4ccccn4)CC3)C2=O)cc1OC (centres undefined)	.	33	-	-
Cn1cc(C(=O)c2ccc(F)cc2)cc1-c1nc2ccccc2n1C	-	-	-	-
CC(CN1CCOCC1)OC(=O)c1ccc2c(c1)OCCO2 (centres undefined)	.	-	-	-
COc1cccc(C(=O)NCc2cn3ccsc3n2)c1	.	-	-	-
Cn1c(=O)c2c(nc(SCC(=O)NCc3ccc4c(c3)OCO4)n2Cc2ccc(Cl)cc2)n(C)c1=O	81	.	.	.
CN(C)CCCOC(=O)c1ccccc1Cl	73	.	.	.
c1ccc2c3c([nH]c2c1)-c1[nH]ncc1CC3	.	-	54	-
O=C(Nc1ccc2c(c1)OCO2)N1CCN(S(=O)(=O)c2ccc(Cl)cc2)CC1	77	-	-	-
O=C(CSc1ncccc1-c1nc2ccccc2[nH]1)N1CCN(c2ccccc2F)CC1	-	-	28	-
COCCSc1ccccc1C(=O)Nc1cc(C)on1	75	-	-	-
O=c1cc(O)nc(SCc2ccccc2)[nH]1	-	-	-	-
COCCn1c(SCC(=O)Nc2cc(C)on2)nnc1-c1c[nH]c2ccccc12	.	-	-	-
SMILES	mHtt clearance	AP complement	JNK3 inh	MMP-13 inhibitor
CC1CCCN(C(=O)CSc2nnc3n(C4CCCC4)c(=O)c4ccccc4n23)C1 (centres undefined)	-	35.0	-	-
CCOC(=O)N1CCN(S(=O)(=O)c2ccc3c(c2)OCC(=O)N3)CC1	71	-	-	-
CC(=O)C1=C(O)CCC1=N	.	39.1	-	-
COc1cccc(-c2nc(-c3ccccn3)no2)c1OC	-	-	-	-
O=S1(=O)C=C(SCc2cccc(Cl)c2)Nc2ccccc21	-	.	.	.
O=C(Nc1cccc(-c2nc3cccnc3s2)c1)c1ccco1	.	.	-	-
CCCn1c(SCC(=O)Nc2cc(Cl)ccc2OC)n[nH]c1=O	-	.	.	.
CCOC(=O)N1CCN(c2c(NCCc3ccc(OC)c(OC)c3)c(=O)c2=O)CC1	.	-	-	-
CCOC(=O)c1cnc2c(C#N)c(C)nn2c1C	-	-	-	-
CC(C)(C)Sc1nc(O)cc(=O)[nH]1	.	34.0	-	-
COc1cc(C(=O)NCc2cn3ccsc3n2)cc(OC)c1OC	.	.	23.7	-
Cc1c(NC(=O)c2ccccc2)c(=O)n(-c2ccccc2)n1C	78	.	.	.
CCc1ccc(N=c2c([N+](=O)[O-])nn(-c3ccccc3)n2O)cc1	70.9	.	.	.
COC(=O)c1c(NC(=O)C2CCCO2)sc2c1CCC2 (centres undefined)	-	.	.	.
O=C(c1ccccc1)c1nc[nH]c1C(=O)Nc1ccccn1	-	-	18	-
O=CNC1CCCc2c1[nH]c1ccc(Cl)cc21 (centres undefined)	-	-	-	-
CCOC(=O)c1sc2nccc(N(C)C)c2c1N=CNOC	73.0	.	.	.
COc1cc(NC(=O)COc2cccc(OC)c2)cc(OC)c1	-	-	-	-
CCn1c(C(C)NC(C)=O)nc2ccccc21 (centres undefined)	.	-	31.0	-
COc1ccc(-c2nnc(-c3ccc(Br)o3)o2)cc1OC	.	-	25.4	-
COc1ccc(OCc2nn3c(-c4ccco4)nnc3s2)cc1	-	-	-	-

From PubChem
